# Key:
# [1] = target: T1, Orexin/Hypocretin receptor type 1 (Homo sapiens, UniProt O43613); assay: Antagonist activity at human OX1 receptor expressed in CHO cells assessed as inhibition of orexin A-induced Ca2+ accumulation after 1 hr by Fluo-4-AM staining-based FLIPR assay; format: functional, cell-based
# T1 sequence (O43613 whole entry): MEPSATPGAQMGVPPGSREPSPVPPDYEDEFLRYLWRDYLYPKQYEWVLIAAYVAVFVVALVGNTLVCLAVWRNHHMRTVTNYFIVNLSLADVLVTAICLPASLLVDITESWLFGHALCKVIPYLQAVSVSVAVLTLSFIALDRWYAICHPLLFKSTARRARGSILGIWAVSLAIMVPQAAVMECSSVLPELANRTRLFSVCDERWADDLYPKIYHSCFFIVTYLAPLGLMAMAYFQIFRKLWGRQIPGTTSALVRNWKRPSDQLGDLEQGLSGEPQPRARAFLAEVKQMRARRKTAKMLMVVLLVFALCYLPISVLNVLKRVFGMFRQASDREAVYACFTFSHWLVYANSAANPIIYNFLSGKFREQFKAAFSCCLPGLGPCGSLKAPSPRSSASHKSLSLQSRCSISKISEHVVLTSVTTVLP
# Summary of the method: (§1)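 Recombinant CHO or HEK cells expressing human OX1R or OX2R, serum-deprived overnight in HEPES buffer pH 7.4 with 1% BSA. Cells were loaded with 2 μM Fluo4-AM plus 0.1 mM probenecid for 1 h. Compound (up to eight concentrations, usually 10⁻⁹–10⁻⁵ M) was added first, then submaximal orexin A 1 h later. Curves run in triplicate; pKi from IC50 by Cheng–Prusoff.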
# Orexin receptor type 2 = target: T2, Orexin receptor type 2 (Homo sapiens, UniProt O43614); assay: Antagonist activity at human OX2 receptor expressed in HEK cells assessed as inhibition of orexin A-induced Ca2+ accumulation after 1 hr by Fluo-4-AM staining-based FLIPR assay; format: functional, cell-based, HEK293; summary of the method: as §1
# T2 sequence (O43614 whole entry): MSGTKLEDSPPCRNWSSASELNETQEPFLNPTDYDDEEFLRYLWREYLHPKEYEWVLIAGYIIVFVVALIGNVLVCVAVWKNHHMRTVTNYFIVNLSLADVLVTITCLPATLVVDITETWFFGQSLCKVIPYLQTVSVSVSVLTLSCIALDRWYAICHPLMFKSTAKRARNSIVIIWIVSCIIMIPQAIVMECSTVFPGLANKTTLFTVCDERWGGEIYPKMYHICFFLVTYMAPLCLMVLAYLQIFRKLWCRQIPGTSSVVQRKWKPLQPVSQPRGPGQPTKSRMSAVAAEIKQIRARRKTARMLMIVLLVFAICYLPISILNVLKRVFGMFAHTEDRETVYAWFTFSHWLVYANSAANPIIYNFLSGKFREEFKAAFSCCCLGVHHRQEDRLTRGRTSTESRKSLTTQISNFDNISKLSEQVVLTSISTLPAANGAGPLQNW
Compound,pIC50 ([1]; cho),Ki (Orexin receptor type 2) [nM],Ki [1] [nM]
O=C1N(Cc2c[nH]c3ccccc23)CCCC12CCN(c1cnccn1)CC2,> 5,309,
Cc1cc(C)nc(N2CCC3(CCCN(Cc4nn(C)cc4-c4ccccc4)C3=O)CC2)n1,,17.4,813
Cc1cc(C)nc(N2CCC3(CCCN(Cc4c[nH]c5ccccc45)C3=O)CC2)n1,,6.92,661
O=C1N(Cc2c[nH]c3ccccc23)CCCC12CCN(c1cnc3ccccc3n1)CC2,,61.7,288
O=C1CCCC2(CCN(c3cnc4ccccc4n3)CC2)N1Cc1ccccc1,,589,1480
O=C(Cc1ccccc1)N1CCCC12CCN(c1cnc3ccccc3n1)CC2,,186,955
Cc1cc(C)nc(N2CCC3(CCCN(Cc4n[nH]c5ccccc45)C3=O)CC2)n1,,6.92,490
O=C1N(Cc2ccccc2)CCCC12CCN(c1cnc3ccccc3n1)CC2,,182,1550

# Now those with a lower Ki (Orexin receptor type 2), led by results:
pIC50 ([1]; cho),Ki (Orexin receptor type 2) [nM],Ki [1] [nM],Compound
,4.57,759,Cc1cc(C)nc(N2CCC3(CCCN(Cc4nn(C)nc4-c4ccccc4)C3=O)CC2)n1
,0.166,20.4,COc1ccc2[nH]cc(CN3CCCC4(CCN(c5nc(C)cc(C)n5)CC4)C3=O)c2c1
,1.17,708,Cc1cc(C)nc(N2CCC3(CCCN(Cc4[nH]nnc4-c4ccccc4)C3=O)CC2)n1
,3.16,18.6,O=C1CCCC2(CCN(c3nc4ccccc4o3)CC2)N1Cc1cccc2[nH]ccc12
